Test results from ChEMBL document CHEMBL4138109, “Synthesis and structure-activity relationships of novel fused ring analogues of Q203 as antitubercular agents” (Eur J Med Chem, 2017).
In brackets after ≈: the same amount, converted by molar mass.

Assays:
[1] = Half life in rat liver microsomes; assay type: ADME, microsome
[2] = tested on: Mycobacterium tuberculosis; test: Antimycobacterial activity against GFP expressing Mycobacterium tuberculosis H37Rv infected in mouse RAW264.7 cells assessed as reduction in bacterial replication after 5 days by confocal microscopic method; assay type: functional; settings: 120 h
In short: (§1)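 H37Rv expressing GFP, grown either in liquid broth (extracellular) or inside macrophages (intracellular). The value is MIC80, the lowest concentration that inhibits growth by 80%, averaged from two independent measurements.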

[3] = tested on: Mycobacterium tuberculosis; test: Antimycobacterial activity against GFP expressing Mycobacterium tuberculosis H37Rv assessed as reduction in bacterial replication in culture broth medium; assay type: functional; in short: as §1
[4] = Half life in human liver microsomes; assay type: ADME, microsome
[5] = Clearance in mouse at 2 mg/kg, iv; assay type: ADME, organism-based; settings: in vivo
In short: (§2)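 Mice received a single intravenous dose of 2 mg/kg or an oral dose of 10 mg/kg. Drug concentrations were measured in plasma, with sampling that extended to 24 h, and the pharmacokinetic parameters were derived from the plasma concentration–time profiles.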

[6] = AUC (0 to infinity) in mouse at 10 mg/kg, po; assay type: ADME, organism-based; design: dose 10 mg/kg, route oral, time infinity; settings: in vivo; in short: as §2
[7] = Half life in mouse at 10 mg/kg, po; assay type: ADME, organism-based; settings: in vivo; in short: as §2
[8] = Oral bioavailability in mouse at 10 mg/kg; assay type: ADME, organism-based; settings: in vivo; in short: as §2
[9] = Cmax in mouse at 10 mg/kg, po; assay type: ADME, organism-based; design: dose 10 mg/kg, route oral; settings: in vivo; in short: as §2
[10] = Volume of distribution at steady state in mouse at 2 mg/kg, iv; assay type: ADME, organism-based; settings: in vivo, read-out: Vdss; in short: as §2
[11] = Half life in mouse at 2 mg/kg, iv; assay type: ADME, organism-based; settings: in vivo; in short: as §2
[12] = Tmax in mouse at 10 mg/kg, po; assay type: ADME, organism-based; settings: in vivo; in short: as §2

SMILES	half-life [1] [min]	MIC80 [2] [µM]	MIC80 [3] [µM]	half-life [4] [min]	clearance [5] [mL/min/kg]	AUC(0-inf) [6] [µg·h/mL]	half-life [7] [h]	bioavailability [8] [%]	Cmax [9] [ng/mL]	Vd [10] [L/kg]	half-life [11] [min]	Tmax [12] [min]
CCc1nc2ccc(Cl)cn2c1C(=O)NCc1ccc2oc(-c3ccc(F)cc3)nc2c1	54.3	0.003 (≈ 0.00135 µg/mL)	0.009 (≈ 0.00404 µg/mL)	25.6								
CCc1nc2cc(Cl)ccn2c1C(=O)NCc1ccc2ccccc2c1	6.3	1 (≈ 0.364 µg/mL)	0.12 (≈ 0.0437 µg/mL)	23.7								
CCc1nc2cc(Cl)ccn2c1C(=O)NCc1ccc2oc(C3CCCCC3)nc2c1	9.5	0.082 (≈ 0.0358 µg/mL)	0.082 (≈ 0.0358 µg/mL)	10.2								
CCc1nc2ccc(Cl)cn2c1C(=O)NCc1ccc2oc(-c3ccc(OC(F)(F)F)cc3)nc2c1	> 120	0.009 (≈ 0.00463 µg/mL)	0.027 (≈ 0.0139 µg/mL)	> 120								
CCc1nc2cc(Cl)ccn2c1C(=O)NCc1ccc2oc(CN3CCOCC3)nc2c1	18.9	6.67 (≈ 3.03 µg/mL)	13.7 (≈ 6.22 µg/mL)	23.2								
CCc1nc2ccc(Cl)cn2c1C(=O)NCc1ccc2oc(C)nc2c1	5.8	0.082 (≈ 0.0302 µg/mL)	0.2 (≈ 0.0738 µg/mL)	32.2								
CCc1nc2cc(Cl)ccn2c1C(=O)NCc1ccc2oc(-c3ccc(F)cc3)nc2c1	> 120	0.74 (≈ 0.332 µg/mL)	0.082 (≈ 0.0368 µg/mL)	103								
CCc1nc2ccc(Cl)cn2c1C(=O)NCc1ccc2c(c1)OCO2	2.1	0.009 (≈ 0.00322 µg/mL)	0.082 (≈ 0.0293 µg/mL)	7.4								
CCc1nc2ccc(Cl)cn2c1C(=O)NCc1ccc2ccccc2c1	3.1	0.062 (≈ 0.0226 µg/mL)	0.031 (≈ 0.0113 µg/mL)	6.9								
CCc1nc2cc(Cl)ccn2c1C(=O)NCc1ccc2oc(-c3ccc(OC(F)(F)F)cc3)nc2c1	> 120	< 0.001	0.009 (≈ 0.00463 µg/mL)	> 120	0.6	116	36.3	40.1	5560	1.2	1080	60
CCc1nc2ccc(Cl)cn2c1C(=O)NCc1ccc2oc(C3CCCCC3)nc2c1	5.2	0.082 (≈ 0.0358 µg/mL)	0.082 (≈ 0.0358 µg/mL)	17								
CCc1nc2ccc(Cl)cn2c1C(=O)NCc1ccc2oc(CN3CCOCC3)nc2c1	14.1	2.22 (≈ 1.01 µg/mL)	2.67 (≈ 1.21 µg/mL)	17								
CCc1nc2cc(Cl)ccn2c1C(=O)NCc1ccc2oc(C)nc2c1	10.3	0.74 (≈ 0.273 µg/mL)	1.53 (≈ 0.564 µg/mL)	> 120								
NNC(=O)c1ccncc1 [ISONIAZID]		0.2 (≈ 0.0274 µg/mL)	0.49 (≈ 0.0672 µg/mL)									
CCc1nc2ccc(Cl)cn2c1C(=O)NCc1ccc(N2CCC(c3ccc(OC(F)(F)F)cc3)CC2)cc1 [TELACEBEC]		0.001 (≈ 0.000557 µg/mL)	0.004 (≈ 0.00223 µg/mL)									
